Test results: ChEMBL document CHEMBL1145087 (J Med Chem, 2003)

Legend:
[1] = target: T1, Glucocorticoid receptor (Homo sapiens, UniProt P04150); test: Inhibition of Dexamethasone binding to human glucocorticoid receptor expressed in baculovirus […] cells
T1 sequence (P04150 whole entry): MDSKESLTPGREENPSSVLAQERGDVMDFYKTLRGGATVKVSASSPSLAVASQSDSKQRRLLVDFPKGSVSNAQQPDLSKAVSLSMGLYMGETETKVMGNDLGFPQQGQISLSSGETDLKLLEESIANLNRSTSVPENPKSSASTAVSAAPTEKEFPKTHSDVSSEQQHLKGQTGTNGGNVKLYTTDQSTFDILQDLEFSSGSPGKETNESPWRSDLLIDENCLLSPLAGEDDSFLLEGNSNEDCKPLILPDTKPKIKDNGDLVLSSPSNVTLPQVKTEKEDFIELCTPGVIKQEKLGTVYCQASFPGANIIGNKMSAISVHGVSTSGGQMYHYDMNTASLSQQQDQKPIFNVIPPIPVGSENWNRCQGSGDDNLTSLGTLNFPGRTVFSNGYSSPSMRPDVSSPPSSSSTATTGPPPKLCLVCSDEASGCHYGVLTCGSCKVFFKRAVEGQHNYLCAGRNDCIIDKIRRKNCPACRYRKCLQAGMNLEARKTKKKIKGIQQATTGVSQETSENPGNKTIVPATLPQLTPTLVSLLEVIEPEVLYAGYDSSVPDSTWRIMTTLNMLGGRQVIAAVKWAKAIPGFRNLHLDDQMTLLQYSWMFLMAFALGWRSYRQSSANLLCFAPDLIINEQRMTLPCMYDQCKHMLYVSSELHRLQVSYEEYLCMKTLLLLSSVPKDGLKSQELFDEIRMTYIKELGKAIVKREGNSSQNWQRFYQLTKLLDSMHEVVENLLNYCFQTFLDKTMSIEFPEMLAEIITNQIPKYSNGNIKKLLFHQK

[2] = target: T2, Progesterone receptor (Homo sapiens, UniProt P06401); test: Agonistic activity against human progesterone receptor in CV-1 cells; assay type: functional, cell-based
T2 sequence (P06401 whole entry): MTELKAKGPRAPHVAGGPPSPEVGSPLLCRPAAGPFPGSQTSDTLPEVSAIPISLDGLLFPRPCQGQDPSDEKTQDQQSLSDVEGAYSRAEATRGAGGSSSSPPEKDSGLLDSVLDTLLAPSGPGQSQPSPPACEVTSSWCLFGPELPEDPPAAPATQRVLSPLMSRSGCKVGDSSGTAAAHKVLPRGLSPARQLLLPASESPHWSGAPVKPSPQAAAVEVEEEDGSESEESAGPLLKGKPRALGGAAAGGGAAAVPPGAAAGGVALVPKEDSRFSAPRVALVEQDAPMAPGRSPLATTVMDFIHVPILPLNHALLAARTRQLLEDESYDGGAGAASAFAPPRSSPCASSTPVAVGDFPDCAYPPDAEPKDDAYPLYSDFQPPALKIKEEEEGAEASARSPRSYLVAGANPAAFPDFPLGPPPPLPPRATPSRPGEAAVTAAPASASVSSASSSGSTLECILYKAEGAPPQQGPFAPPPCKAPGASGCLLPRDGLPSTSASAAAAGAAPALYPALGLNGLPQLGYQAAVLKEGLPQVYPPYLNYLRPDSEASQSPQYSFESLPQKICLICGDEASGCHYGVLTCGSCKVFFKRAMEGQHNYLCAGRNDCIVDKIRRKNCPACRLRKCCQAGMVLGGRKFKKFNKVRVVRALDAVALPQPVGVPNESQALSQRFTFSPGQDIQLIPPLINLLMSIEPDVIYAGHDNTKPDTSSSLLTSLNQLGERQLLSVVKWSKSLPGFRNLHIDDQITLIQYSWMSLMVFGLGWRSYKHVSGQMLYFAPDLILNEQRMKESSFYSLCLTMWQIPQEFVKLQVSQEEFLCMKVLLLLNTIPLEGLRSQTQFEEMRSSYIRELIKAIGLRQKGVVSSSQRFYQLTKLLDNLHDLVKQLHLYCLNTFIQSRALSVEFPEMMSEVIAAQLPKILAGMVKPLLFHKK

[3] = target: T2, Progesterone receptor; test: Agonistic activity against human progesterone receptor in T47D breast cancer cells; assay type: functional, cell-based
[4] = target: T3, Progesterone receptor (Homo sapiens) (UniProt P06401); test: Percent agonistic effect towards human progesterone receptor in CV-1 cells; assay type: functional, cell-based
T3 sequence (whole entry): T2 sequence (P06401 whole entry)

[5] = target: T3, Progesterone receptor (Homo sapiens); test: Percent agonistic effect towards human progesterone receptor in T47D breast cancer cells; assay type: functional, cell-based
[6] = target: T2, Progesterone receptor; test: Binding affinity towards human progesterone receptor A isoform using progesterone as radioligand
[7] = organism: Homo sapiens; test: Relative potency for human androgen and progesterone receptors
[8] = organism: Homo sapiens; test: Relative potency for human estrogen and progesterone receptors
[9] = organism: Homo sapiens; test: Relative potency for human glucocorticoid and progesterone receptors
[10] = organism: Homo sapiens; test: Relative potency for human mineralocorticoid and progesterone receptors
[11] = target: T4, Androgen receptor (Homo sapiens, UniProt P10275)
T4 sequence (P10275 whole entry): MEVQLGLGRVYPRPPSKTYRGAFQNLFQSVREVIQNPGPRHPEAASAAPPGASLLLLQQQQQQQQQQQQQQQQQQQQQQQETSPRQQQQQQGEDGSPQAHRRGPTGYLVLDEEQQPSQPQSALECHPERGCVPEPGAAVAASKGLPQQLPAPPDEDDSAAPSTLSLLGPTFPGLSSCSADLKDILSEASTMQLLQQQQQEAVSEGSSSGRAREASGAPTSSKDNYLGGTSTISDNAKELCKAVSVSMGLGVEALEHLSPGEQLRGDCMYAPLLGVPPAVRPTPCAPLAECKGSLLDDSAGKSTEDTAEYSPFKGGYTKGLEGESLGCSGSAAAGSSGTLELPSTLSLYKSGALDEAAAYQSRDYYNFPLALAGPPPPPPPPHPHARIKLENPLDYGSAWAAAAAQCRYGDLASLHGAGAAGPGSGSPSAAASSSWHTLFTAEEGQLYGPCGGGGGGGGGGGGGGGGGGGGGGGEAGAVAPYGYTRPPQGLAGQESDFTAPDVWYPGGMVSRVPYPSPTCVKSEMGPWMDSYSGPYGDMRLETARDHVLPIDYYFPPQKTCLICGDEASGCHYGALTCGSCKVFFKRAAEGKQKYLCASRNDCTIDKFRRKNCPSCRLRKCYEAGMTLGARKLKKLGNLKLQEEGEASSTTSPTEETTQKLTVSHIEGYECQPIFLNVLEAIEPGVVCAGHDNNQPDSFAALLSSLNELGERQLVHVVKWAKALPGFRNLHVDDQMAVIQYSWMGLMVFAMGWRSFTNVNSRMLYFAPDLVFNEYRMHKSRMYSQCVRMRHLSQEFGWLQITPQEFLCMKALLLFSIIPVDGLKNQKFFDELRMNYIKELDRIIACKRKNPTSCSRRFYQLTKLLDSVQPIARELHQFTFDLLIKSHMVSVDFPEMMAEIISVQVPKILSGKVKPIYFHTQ

[12] = target: T1, Glucocorticoid receptor
[13] = target: T4, Androgen receptor; test: biochemical
[14] = target: T5, Estrogen receptor (Homo sapiens, UniProt Q92731+P03372); test: Antagonistic efficacy against human estrogen receptor; assay type: functional
Summary of the method: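 Cotransfection LUC reporter assay for hER. Antagonist efficacy is the % maximal inhibition of a standard agonist (estradiol is the reference agonist for hER) applied at its EC50.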

[15] = target: T5, Estrogen receptor

| Ki [1] | EC50 [2] | EC50 [3] | Efficacy [4] | Efficacy [5] | Ki [6] | Ratio [7] | Ratio [8] | Ratio [9] | Ratio [10] | IC50 [11] | IC50 [12] | Ki [13] | SMILES | Efficacy [14] | IC50 [15] |
| --- | --- | --- | --- | --- | --- | --- | --- | --- | --- | --- | --- | --- | --- | --- | --- |
| 236 nM | 3.6 nM | 19 nM | 178% | 49% | 0.55 nM | 228 | > 1000 | 181 | > 1000 | 820 nM | 650 nM | > 1000 nM | CC1=CC(C)(C)Nc2ccc3c(c21)/C(=C/c1ccccc1C)Oc1ccc(F)cc1-3 | – | – |
| – | 11 nM | 97 nM | 78% | 62% | 11.4 nM | – | – | – | – | – | – | – | CC1=CC(C)(C)Nc2ccc3c(c21)/C(=C/c1ccccc1C#N)Oc1ccc(F)cc1-3 | – | – |
| – | 4 nM | 54 nM | 156% | 43% | 1.9 nM | – | – | – | – | – | – | – | CC1=CC(C)(C)Nc2ccc3c(c21)/C(=C/c1ccccc1C(C)C)Oc1ccc(F)cc1-3 | – | – |
| – | 5.8 nM | 4.9 nM | 105% | 49% | 1.5 nM | – | – | – | – | – | – | – | CC1=CC(C)(C)Nc2ccc3c(c21)/C(=C/c1ccncc1)Oc1ccc(F)cc1-3 | – | – |
| – | 2.7 nM | 18 nM | 170% | 51% | 5.5 nM | – | – | – | – | – | – | – | CC1=CC(C)(C)Nc2ccc3c(c21)/C(=C/c1cccc(F)c1)Oc1c(F)cccc1-3 | – | – |
| – | – | – | 146% | – | 22.4 nM | – | – | – | – | – | – | – | CC1=CC(C)(C)Nc2ccc3c(c21)/C(=C/c1ccccc1Cl)Oc1ccc(F)cc1-3 | – | – |
| – | – | 28 nM | – | 45% | – | – | – | – | – | – | – | – | CC1=CC(C)(C)Nc2ccc3c(c21)/C(=C/c1ccccc1C)Oc1ccccc1-3 | – | – |
| – | 4 nM | 8 nM | 175% | 36% | 0.71 nM | – | – | – | – | – | – | – | CC1=CC(C)(C)Nc2ccc3c(c21)/C(=C/c1ccc(F)cc1)Oc1c(F)cccc1-3 | – | – |
| 493 nM | 2.7 nM | 26 nM | 172% | 59% | 1.2 nM | 556 | > 1000 | 119 | > 1000 | 1500 nM | 320 nM | 819 nM | CC1=CC(C)(C)Nc2ccc3c(c21)/C(=C/c1ccccc1N(C)C)Oc1ccc(F)cc1-3 | – | – |
| – | 4.5 nM | 59 nM | 123% | 46% | 1.6 nM | – | – | – | – | – | – | – | CCCc1ccccc1/C=C1\Oc2ccc(F)cc2-c2ccc3c(c21)C(C)=CC(C)(C)N3 | – | – |
| – | 14 nM | 161 nM | 127% | 56% | 45.5 nM | – | – | – | – | – | – | – | CC1=CC(C)(C)Nc2ccc3c(c21)/C(=C/c1ccccc1C(F)(F)F)Oc1ccc(F)cc1-3 | – | – |
| – | 11 nM | 190 nM | 136% | 56% | 6.4 nM | – | – | – | – | – | – | – | CC1=CC(C)(C)Nc2ccc3c(c21)/C(=C/c1ccccc1OC(F)(F)F)Oc1ccc(F)cc1-3 | – | – |
| – | 15 nM | 44 nM | 50% | 40% | 9.2 nM | – | – | – | – | – | – | – | CC1=CC(C)(C)Nc2ccc3c(c21)/C(=C/c1ccccn1)Oc1ccc(F)cc1-3 | – | – |
| 386 nM | 6.2 nM | 41 nM | 132% | 53% | 0.59 nM | > 1000 | > 1000 | 139 | > 1000 | – | 860 nM | > 1000 nM | CSc1ccccc1/C=C1\Oc2ccc(F)cc2-c2ccc3c(c21)C(C)=CC(C)(C)N3 | – | – |
| – | 9 nM | 50 nM | 147% | 37% | 16.4 nM | – | – | – | – | – | – | – | CC1=CC(C)(C)Nc2ccc3c(c21)/C(=C/c1ccccc1Br)Oc1ccc(F)cc1-3 | – | – |
| 207 nM | – | 28 nM | 176% | 55% | 0.62 nM | 121 | > 1000 | 387 | > 1000 | 640 nM | 2050 nM | > 1000 nM | CC1=CC(C)(C)Nc2ccc3c(c21)/C(=C/c1ccccc1)Oc1ccc(F)cc1-3 | – | – |
| – | – | 29 nM | 190% | 47% | 0.62 nM | – | – | – | – | – | – | – | CC1=CC(C)(C)Nc2ccc3c(c21)/C(=C/c1ccccc1F)Oc1ccc(F)cc1-3 | – | – |
| – | 11 nM | 48 nM | 107% | 72% | 2.6 nM | – | – | – | – | – | – | – | CC1=CC(C)(C)Nc2ccc3c(c21)/C(=C/c1ccccc1C=O)Oc1ccc(F)cc1-3 | – | – |

| SMILES | Ki [1] | EC50 [2] | EC50 [3] | Efficacy [4] | Efficacy [5] | Ki [6] | Ratio [7] | Ratio [8] | Ratio [9] | Ratio [10] | IC50 [11] | IC50 [12] | Ki [13] | Efficacy [14] | IC50 [15] |
| --- | --- | --- | --- | --- | --- | --- | --- | --- | --- | --- | --- | --- | --- | --- | --- |
| COc1ccccc1/C=C1\Oc2ccc(F)cc2-c2ccc3c(c21)C(C)=CC(C)(C)N3 | 277 nM | – | 8 nM | 154% | 40% | 3.8 nM | > 1000 | > 1000 | 97 | > 1000 | – | 90 nM | 439 nM | 34% | 1885 nM |
| CC1=CC(C)(C)Nc2ccc3c(c21)/C(=C/c1ncccc1C)Oc1ccc(F)cc1-3 | 874 nM | 4.5 nM | 12 nM | 125% | 49% | 0.42 nM | – | > 1000 | – | > 1000 | 203 nM | 188 nM | > 1000 nM | – | – |
